Experimental data reported in PMC8179325 (Cell reports, 2021).
Entries after “also recorded” stand apart in the source; their conditions may differ. One block for each compound: values may come before it.

Assays:
[1] = target: T1, constitutively active SAM-TIR protein of human SARM1 (Homo sapiens, UniProt Q6SZW1); experiment: SAM-TIR NADase assay; assay type: biochemical
T1 sequence (Q6SZW1 409-700): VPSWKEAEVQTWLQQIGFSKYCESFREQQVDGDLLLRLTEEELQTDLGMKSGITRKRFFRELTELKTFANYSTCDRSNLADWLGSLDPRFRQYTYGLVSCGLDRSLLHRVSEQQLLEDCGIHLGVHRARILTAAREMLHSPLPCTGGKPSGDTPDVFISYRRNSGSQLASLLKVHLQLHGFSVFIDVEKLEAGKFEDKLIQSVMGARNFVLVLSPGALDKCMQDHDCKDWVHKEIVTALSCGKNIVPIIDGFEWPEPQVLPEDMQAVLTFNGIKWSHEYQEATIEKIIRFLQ

[2] = tested on: axotomized mouse dorsal root ganglia (DRG) axons; experiment: Axonal metabolites; assay type: cell-based; settings: axonal lysates after axotomy, dose dependent
Outline: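 Mouse E13.5 DRG neurons spotted at 100,000 cells/well; test compound present at graded concentrations; all axons severed around the soma cluster at DIV6. After 4 h, cell bodies removed on ice; axons extracted in 50% MeOH with chloroform partition, then lyophilized. cADPR and NAD+ quantified by online SPE-LC-MS/MS with 2-chloroadenosine internal standard against synthetic standard curves. Reported as ng/100,000 cells; n = 3/condition.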

[3] = tested on: axotomized mouse DRG neurons; experiment: Axon degeneration; assay type: cell-based; settings: for axonal protection after axotomy: WT mouse DRG, 16 h post-axotomy
Outline: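 Mouse DRG from E13.5 C57BL/6J embryos, trypsin/EDTA-dissociated (37°C, 30 min), spotted at 5,000 cells/well on poly-D-lysine/laminin; assay at 6–7 DIV. Test compound diluted from 10 mM DMSO stock (final DMSO 0.3%), pretreated 2 h unless added after injury (e.g. 30 µM at set times). Axons cut manually with micro-surgical blade and scored for fragmentation 16 h post-axotomy.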

[4] = tested on: human iPSC-derived motor neurons; experiment: Axon fragmentation after axotomy in human motor neurons; assay type: cell-based
Outline: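 Human iPSC-derived motor neurons spotted at 10,000 cells/well on poly-D-lysine/laminin in Complete Maintenance Medium + 5 µM DAPT; assay at 14 DIV. Test compound diluted from 10 mM DMSO stock (final DMSO 0.3%), pretreated 2 h before injury. Axons cut manually with micro-surgical blade and examined for fragmentation 16 h post-axotomy.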

mouse DRG neurons [5] = experiment: Rotenone-induced axonal degeneration; assay type: cell-based
Outline: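 Mouse DRG cultures at 6–7 DIV received 25 µM rotenone, either continuously or as 1- or 3-h pulses removed by gentle 3× rinsing. Test compound at 30 µM was given either as 2-h pretreatment or immediately after rotenone removal. Axonal fragmentation scored 48 h after rotenone onset; n = 4.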

mouse DRG neurons [6] = experiment: NfL release in response to rotenone; assay type: cell-based; settings: 25 μM rotenone
Outline: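 Culture supernatants from mouse DRG neurons exposed to 25 µM rotenone, either continuously sampled over time or as 1- or 3-h pulses with collection at 48 h. Neurofilament light measured by NF-Light ELISA per the kit instructions.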

mouse DRG neurons [7] = experiment: Video time-lapse analysis of individual axonal blebs after rotenone pulse; assay type: cell-based
Outline: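 Mouse DRG cultures given a 3-h pulse of 25 µM rotenone, rinsed, ± 30 µM test compound, then imaged brightfield every 15 min at 20X for 48 h. A blinded observer identified blebs at 3 h, tracked them back to confirm origin from healthy axons, then forward until fragmentation, resolution or end. Data analysed by Kaplan-Meier, with percentages taken at 48 h.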

mouse DRG axons = experiment: Mitochondrial membrane potential by TMRM fluorescence; assay type: cell-based
Outline: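 Mitochondrial membrane potential in mouse DRG axons read live as TMRM fluorescence; cells were then rinsed, fixed in 1% paraformaldehyde and immunostained for βIII-tubulin. Axotomy arm: 10 µM test compound. Rotenone arm: 3-h pulse of 25 µM rotenone, rinsed 3×, 30 µM test compound immediately afterward, imaged 48 h after rotenone onset; n = 4.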

mouse DRG neurons [8] = experiment: Axonal cADPR after 3-h rotenone pulse; assay type: cell-based; settings: 3 h 25 μM rotenone, rinse, then 4 h compound
Outline: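 Mouse DRG cultures given a 3-h pulse of 25 µM rotenone, rinsed, then test compound added. Axonal metabolites extracted on ice: cell bodies removed, 50% MeOH, chloroform partition, lyophilization. cADPR measured by SPE-LC-MS/MS with 2-chloroadenosine internal standard against synthetic standard curves; reported as ng/100,000 cells.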

CD38 = target: T2, CD38 (Homo sapiens, UniProt P28907); experiment: Biochemical selectivity panel
T2 sequence (P28907 1-300): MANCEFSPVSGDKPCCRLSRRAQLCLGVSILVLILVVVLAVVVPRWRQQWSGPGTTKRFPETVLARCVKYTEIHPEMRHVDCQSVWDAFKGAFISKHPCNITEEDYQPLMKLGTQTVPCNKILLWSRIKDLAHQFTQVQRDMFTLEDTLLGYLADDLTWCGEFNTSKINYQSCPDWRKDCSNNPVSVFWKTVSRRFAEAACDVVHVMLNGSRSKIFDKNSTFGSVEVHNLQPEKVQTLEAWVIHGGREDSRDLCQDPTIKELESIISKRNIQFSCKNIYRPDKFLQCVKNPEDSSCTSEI

mouse DRG somas = experiment: Neuronal cell death after rotenone pulse; assay type: cell-based; settings: WT DRG, 25 µM rotenone, 48 h
Outline: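 Live mouse DRG cultures exposed to 25 µM rotenone for 48 h, then stained 20 min with 0.25 µM Cytotox Green (dead cells) and 1 µM Cytolight red. Imaged by IncuCyte at 20X, 9 fields/well; bright-field gave total cell counts and green fluorescence gave dead somas.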

[9] = 30 μM added after 3-h pulse of 25 μM rotenone

IC50 [1]: 2.6 µM
SMILES: Oc1cccc2cnccc12 [compound 3, 5-hydroxyisoquinoline]

inhibitory activity against CD38 (CD38): no inhibitory activity
SMILES: Ic1cccc2cnccc12 [DSRM-3716, 5-iodoisoquinoline]
preservation of NAD+ after axotomy [2]: substantial preservation of NAD^+ | additional axonal protection in SARM1−/− neurons ([3]; SARM1−/− DRG, 30 µM, axotomy): did not provide benefit beyond the robust protection observed with SARM1 genetic loss of function | axonal protection after axotomy [3]: protected axons | axonal protection, inhibitor added after injury ([3]; added 5 h post-axotomy): robustly protected | protection from fragmentation after axotomy [4]: dose-dependent protection | protection from rotenone-induced axonal degeneration (pretreatment) (mouse DRG neurons [5]; 25 μM rotenone, 48 h, 30 μM compound): prevented axonal degeneration to the same extent as protection observed in SARM1^−/− neurons; also recorded: robust protection | protection from fragmentation, compound added after rotenone pulse (mouse DRG neurons [5]; 3-h pulse 25 μM rotenone, 30 μM compound immediately after removal, 48 h): protected axons from fragmentation | NfL release into culture supernatant in response to rotenone (mouse DRG neurons [6]): can be prevented | axonal blebs induced by rotenone that fragmented (transected) (mouse DRG neurons [7]; [9]): 10% | axonal blebs induced by rotenone that remained (mouse DRG neurons [7]; [9]): 30% | TMRM fluorescence (mitochondrial viability) after axotomy (mouse DRG axons; 10 μM, axotomy): preserved TMRM fluorescence; also recorded: maintained viable functional mitochondria | mitochondrial function by TMRM after rotenone pulse (mouse DRG axons; 3-h pulse 25 μM rotenone, 30 μM compound after removal, 48 h): preserved mitochondrial function | axonal levels of cADPR after rotenone pulse (mouse DRG neurons [8]): reduced axonal levels of cADPR

SMILES: O=C(c1cc(Cc2n[nH]c(=O)c3ccccc23)ccc1F)N1CCN(C(=O)C2CC2)CC1 [olaparib, reference compound]
axonal protection after axotomy [3]: no protection of injured axons

SMILES: C=C(C)[C@H]1Cc2c(ccc3c2O[C@@H]2COc4cc(OC)c(OC)cc4[C@@H]2C3=O)O1 [rotenone, reference compound]
axonal degeneration after rotenone pulse (mouse DRG neurons [5]; 25 μM rotenone removed after 1 h, examined at 48 h): ~ 70% | blebs transected after rotenone removal (mouse DRG neurons [7]; 3-h pulse 25 μM rotenone, by 18 h): 95% | blebs fragmented after rotenone removal (mouse DRG neurons [7]; 3-h pulse 25 μM rotenone, by 48 h): 100% | neuronal cell death (dead somas) caused by rotenone (mouse DRG somas): approximately 60%
